Structures are written as SMILES. The source made the active and inactive calls. The calls are words filed in the database; no cut-off is given here.

As a reminder, the IC50 is the concentration at which inhibition is half-maximal.

The subject of the first assay is HCT-116. As to the kind of experiment: Cytotoxicity against human HCT116 cells after 72 hrs by calcein-AM assay. In kind it is functional, cell-based. Conditions: HCT-116, 72 h.
As to `CC(C)(C)[C@H](NC(=O)c1cc(Cl)ccc1O)C(=O)Nc1cccc(C(F)(F)F)c1`, the IC50 is 5.4 µM.
Regarding `O=C(N[C@@H](CC1CCCCC1)C(=O)Nc1cccc(C(F)(F)F)c1)c1cc(Cl)ccc1O`, the IC50 was 1.5 µM.
For the compound `O=C(N[C@@H](CC1CCCCC1)C(=O)Nc1ccc(Br)cc1)c1cc(Cl)ccc1O`, the IC50 is 2 µM.
As to `CC(C)[C@H](NC(=O)c1cc(Cl)ccc1O)C(=O)Nc1ccc(C(F)(F)F)cc1`, the half-maximal inhibitory concentration (IC50) is 5.9 µM.

In the next assay the test system is HeLa. Briefly: Cytotoxicity against human HeLa cells after 72 hrs by calcein-AM assay. In kind it is functional, cell-based.
Conditions: not given
As for `CC(C)(C)[C@H](NC(=O)c1cc(Cl)ccc1O)C(=O)Nc1cccc(C(F)(F)F)c1`, the IC50 was 6.5 µM.
Turning to `O=C(N[C@@H](CC1CCCCC1)C(=O)Nc1cccc(C(F)(F)F)c1)c1cc(Cl)ccc1O`, the IC50 is 1.3 µM.
Take `O=C(N[C@@H](CC1CCCCC1)C(=O)Nc1ccc(Br)cc1)c1cc(Cl)ccc1O`: the IC50 is 1.3 µM.
For the compound `CC(C)[C@H](NC(=O)c1cc(Cl)ccc1O)C(=O)Nc1ccc(C(F)(F)F)cc1`, the concentration for half-maximal inhibition (IC50) is 5.4 µM.

The test system of the next assay is G-361. Briefly: Cytotoxicity against human G361 cells after 72 hrs by calcein-AM assay. In kind it is functional, cell-based. Particulars: G-361, 72 h.
With `CC(C)(C)[C@H](NC(=O)c1cc(Cl)ccc1O)C(=O)Nc1cccc(C(F)(F)F)c1`, the IC50 was 8.3 µM.
Same read-out and setting: for `O=C(N[C@@H](CC1CCCCC1)C(=O)Nc1cccc(C(F)(F)F)c1)c1cc(Cl)ccc1O` the value was 1.3 µM; for `O=C(N[C@@H](CC1CCCCC1)C(=O)Nc1ccc(Br)cc1)c1cc(Cl)ccc1O`, 1.3 µM; for `CC(C)[C@H](NC(=O)c1cc(Cl)ccc1O)C(=O)Nc1ccc(C(F)(F)F)cc1`, 6.6 µM.

In a further assay the test system is MCF7. As to the kind of experiment: Cytotoxicity against human MCF7 cells after 72 hrs by calcein-AM assay. The class given is functional, cell-based. Conditions: MCF7, 72 h.
With `CC(C)[C@H](NC(=O)c1ccc(Cl)cc1O)C(=O)Nc1ccc(Br)cc1`, the IC50 was > 10 µM.
On the same count and under the same terms, in the case of `C[C@H](NC(=O)c1cc(Cl)ccc1O)C(=O)Nc1cccc(Cl)c1` it was > 10 µM; in that of `O=C(CNC(=O)c1cc(Cl)ccc1O)Nc1cccc(Cl)c1`, > 10 µM; in that of `C[C@H](NC(=O)c1ccc(Cl)cc1O)C(=O)Nc1ccc(Cl)cc1`, > 10 µM.
`CC[C@H](CO)Nc1nc(NCc2ccccc2)c2ncn(C(C)C)c2n1` [SELICICLIB]: the IC50 was 12.3 µM.
For `CC(C)(C)[C@H](NC(=O)c1cc(Cl)ccc1O)C(=O)Nc1cccc(C(F)(F)F)c1`, the IC50 is 8.8 µM.
Regarding `CC(C)[C@H](NC(=O)c1cc(Cl)ccc1O)C(=O)Nc1ccc(Cl)c(Cl)c1`, the IC50 was > 10 µM.
Turning to `C[C@H](NC(=O)c1ccc(Cl)cc1O)C(=O)Nc1ccc(Cl)c(Cl)c1`, the IC50 was > 12.5 µM.
In the case of `CC(C)[C@H](NC(=O)c1cc(Cl)ccc1O)C(=O)Nc1cccc(Cl)c1`, the IC50 is > 10 µM.
The same measure, in the same setting: for `O=C(N[C@H](Cc1ccccc1)C(=O)Nc1ccc(Cl)cc1)c1ccc(Cl)cc1O` the value was > 10 µM; for `COc1ccc(NC(=O)[C@@H](NC(=O)c2cc(Cl)ccc2O)C(C)C)cc1`, > 10 µM.
Take `Cc1ccc(NC(=O)[C@H](C)NC(=O)c2cc(Cl)ccc2O)cc1`: the IC50 is > 10 µM.
As for `O=C(N[C@H](Cc1ccccc1)C(=O)Nc1ccc(Cl)c(Cl)c1)c1cc(Cl)ccc1O`, the IC50 is > 10 µM.
`O=C(N[C@@H](Cc1ccccc1)C(=O)Nc1cccc(Cl)c1)c1cc(Cl)ccc1O`: the IC50 was > 10 µM.
`CC(C)[C@@H](NC(=O)c1cc(Cl)ccc1O)C(=O)Nc1cccc(Cl)c1`: the IC50 is > 10 µM.
As for `Cc1ccc(NC(=O)c2ccc(CN3CCN(C)CC3)cc2)cc1Nc1nccc(-c2cccnc2)n1` [IMATINIB], the IC50 is > 10 µM.
Take `CC(C)[C@H](NC(=O)c1ccc(Cl)cc1O)C(=O)Nc1ccc(Cl)cc1`: the IC50 was > 10 µM.
As to `CC(C)[C@H](NC(=O)c1cc(Cl)ccc1O)C(=O)Nc1ccc(Cl)cc1`, the IC50 is > 10 µM.
For `C[C@@H](NC(=O)c1ccc(Cl)cc1O)C(=O)Nc1ccc(Cl)cc1`, the IC50 was > 10 µM.
In the case of `O=C(CNC(=O)c1cc(Cl)ccc1O)Nc1ccc(Cl)c(Cl)c1`, the IC50 was > 20 µM.
Same read-out and setting: for `O=C(N[C@@H](CC1CCCCC1)C(=O)Nc1cccc(C(F)(F)F)c1)c1cc(Cl)ccc1O` the value was 2.3 µM; for `O=C(N[C@@H](CC1CCCCC1)C(=O)Nc1ccc(Br)cc1)c1cc(Cl)ccc1O`, 1.9 µM.
As to `O=C(N[C@@H](Cc1ccccc1)C(=O)Nc1ccc(Cl)cc1)c1ccc(Cl)cc1O`, the IC50 is 9.1 µM.
On to `C[C@H](NC(=O)c1ccc(Cl)cc1O)C(=O)Nc1ccc(C(F)(F)F)cc1`, for which the IC50 is > 12.5 µM.
Take `CC(C)[C@H](NC(=O)c1cc(Cl)ccc1O)C(=O)Nc1ccccc1`: the IC50 was > 10 µM.
The same measure, in the same setting: in the case of `C[C@H](NC(=O)c1cc(Cl)ccc1O)C(=O)Nc1ccc(C(F)(F)F)cc1` it was > 12.5 µM; in that of `O=C(N[C@@H](Cc1ccccc1)C(=O)Nc1ccc(Cl)cc1)c1cc(Cl)ccc1O`, 7.9 µM.
For the compound `C[C@@H](NC(=O)c1cc(Cl)ccc1O)C(=O)Nc1ccc(Cl)cc1`, the IC50 was > 20 µM.
For `O=C(N[C@@H](Cc1ccccc1)C(=O)Nc1ccc(Cl)c(Cl)c1)c1ccc(Cl)cc1O`, the IC50 was 7.3 µM.
On to `CC(C)[C@H](NC(=O)c1cc(Cl)ccc1O)C(=O)Nc1ccc(C(F)(F)F)cc1`, for which the half-inhibitory concentration (IC50) was 7.3 µM.
The same measure, in the same setting: in the case of `CC(C)[C@H](NC(=O)c1ccc(Cl)cc1O)C(=O)Nc1ccc(Cl)c(Cl)c1` it was > 10 µM; in that of `O=C(N[C@@H](Cc1ccccc1)C(=O)Nc1ccc(Cl)c(Cl)c1)c1cc(Cl)ccc1O`, > 10 µM; in that of `O=C(N[C@H](Cc1ccccc1)C(=O)Nc1cccc(Cl)c1)c1cc(Cl)ccc1O`, 18.4 µM.

For the next assay, the system named is K562. Briefly: Cytotoxicity against human K562 cells after 72 hrs by calcein-AM assay. Conditions: K562, 72 h. The class given is functional, cell-based.
`CC(C)[C@H](NC(=O)c1ccc(Cl)cc1O)C(=O)Nc1ccc(Br)cc1`: the IC50 was > 10 µM.
Take `C[C@H](NC(=O)c1cc(Cl)ccc1O)C(=O)Nc1cccc(Cl)c1`: the IC50 was > 10 µM.
Turning to `O=C(CNC(=O)c1cc(Cl)ccc1O)Nc1cccc(Cl)c1`, the IC50 is > 10 µM.
Regarding `C[C@H](NC(=O)c1ccc(Cl)cc1O)C(=O)Nc1ccc(Cl)cc1`, the concentration for half-maximal inhibition (IC50) was > 10 µM.
Turning to `CC(C)(C)[C@H](NC(=O)c1cc(Cl)ccc1O)C(=O)Nc1cccc(C(F)(F)F)c1`, the IC50 was 5.9 µM.
As to `CC(C)[C@H](NC(=O)c1cc(Cl)ccc1O)C(=O)Nc1ccc(Cl)c(Cl)c1`, the half-inhibitory concentration (IC50) was > 10 µM.
Take `C[C@H](NC(=O)c1ccc(Cl)cc1O)C(=O)Nc1ccc(Cl)c(Cl)c1`: the IC50 is > 12.5 µM.
Take `CC(C)[C@H](NC(=O)c1cc(Cl)ccc1O)C(=O)Nc1cccc(Cl)c1`: the IC50 was > 10 µM.
For the compound `O=C(N[C@H](Cc1ccccc1)C(=O)Nc1ccc(Cl)cc1)c1ccc(Cl)cc1O`, the IC50 was > 10 µM.
On the same count and under the same terms, in the case of `COc1ccc(NC(=O)[C@@H](NC(=O)c2cc(Cl)ccc2O)C(C)C)cc1` it was > 10 µM.
Turning to `Cc1ccc(NC(=O)[C@H](C)NC(=O)c2cc(Cl)ccc2O)cc1`, the IC50 is > 10 µM.
On to `O=C(N[C@H](Cc1ccccc1)C(=O)Nc1ccc(Cl)c(Cl)c1)c1cc(Cl)ccc1O`, for which the IC50 was > 10 µM.
For `O=C(N[C@@H](Cc1ccccc1)C(=O)Nc1cccc(Cl)c1)c1cc(Cl)ccc1O`, the IC50 was > 10 µM.
Consider `CC(C)[C@@H](NC(=O)c1cc(Cl)ccc1O)C(=O)Nc1cccc(Cl)c1`, for which the half-maximal inhibitory concentration (IC50) was > 10 µM.
Regarding `Cc1ccc(NC(=O)c2ccc(CN3CCN(C)CC3)cc2)cc1Nc1nccc(-c2cccnc2)n1` [IMATINIB], the IC50 is 0.5 µM.
Regarding `CC(C)[C@H](NC(=O)c1ccc(Cl)cc1O)C(=O)Nc1ccc(Cl)cc1`, the IC50 is > 10 µM.
Turning to `CC(C)[C@H](NC(=O)c1cc(Cl)ccc1O)C(=O)Nc1ccc(Cl)cc1`, the IC50 was > 20 µM.
Consider `C[C@@H](NC(=O)c1ccc(Cl)cc1O)C(=O)Nc1ccc(Cl)cc1`, for which the IC50 is > 10 µM.
As to `O=C(CNC(=O)c1cc(Cl)ccc1O)Nc1ccc(Cl)c(Cl)c1`, the IC50 is > 20 µM.
For `O=C(N[C@@H](CC1CCCCC1)C(=O)Nc1cccc(C(F)(F)F)c1)c1cc(Cl)ccc1O`, the IC50 was 3.4 µM.
Consider `O=C(N[C@@H](CC1CCCCC1)C(=O)Nc1ccc(Br)cc1)c1cc(Cl)ccc1O`, for which the IC50 was 3 µM.
For `O=C(N[C@@H](Cc1ccccc1)C(=O)Nc1ccc(Cl)cc1)c1ccc(Cl)cc1O`, the IC50 is > 10 µM.
As for `C[C@H](NC(=O)c1ccc(Cl)cc1O)C(=O)Nc1ccc(C(F)(F)F)cc1`, the IC50 is > 12.5 µM.
In the case of `CC(C)[C@H](NC(=O)c1cc(Cl)ccc1O)C(=O)Nc1ccccc1`, the IC50 is > 10 µM.
Regarding `C[C@H](NC(=O)c1cc(Cl)ccc1O)C(=O)Nc1ccc(C(F)(F)F)cc1`, the IC50 was > 12.5 µM.
For `O=C(N[C@@H](Cc1ccccc1)C(=O)Nc1ccc(Cl)cc1)c1cc(Cl)ccc1O`, the IC50 was > 10 µM.
Still for that read-out and setting: in the case of `C[C@@H](NC(=O)c1cc(Cl)ccc1O)C(=O)Nc1ccc(Cl)cc1` it was > 20 µM.
As to `O=C(N[C@@H](Cc1ccccc1)C(=O)Nc1ccc(Cl)c(Cl)c1)c1ccc(Cl)cc1O`, the IC50 was > 10 µM.
With `CC(C)[C@H](NC(=O)c1cc(Cl)ccc1O)C(=O)Nc1ccc(C(F)(F)F)cc1`, the IC50 is 4.5 µM.
As for `CC(C)[C@H](NC(=O)c1ccc(Cl)cc1O)C(=O)Nc1ccc(Cl)c(Cl)c1`, the IC50 was > 10 µM.
As to `O=C(N[C@@H](Cc1ccccc1)C(=O)Nc1ccc(Cl)c(Cl)c1)c1cc(Cl)ccc1O`, the IC50 is > 10 µM.
Regarding `O=C(N[C@H](Cc1ccccc1)C(=O)Nc1cccc(Cl)c1)c1cc(Cl)ccc1O`, the half-maximal inhibitory concentration (IC50) was > 20 µM.

For another assay, the system named is G-361. As to the kind of experiment: Induction of apoptosis in human G361 cells assessed as caspase-3/7 activation at 2 uM after 24 hrs by fluorescence assay relative to control. The class given is functional.
Conditions: not given
In short, it runs like this: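 G361 cells seeded at 20,000 per well overnight, then exposed 24 h to compound at 2 µM final. 3x caspase-3/7 buffer (HEPES pH 7.4, NaCl, KCl, MgCl2, EGTA, NP-40, CHAPS, sucrose, DTT, PMSF) with Ac-DEVD-AMC substrate added; incubated 37 °C, fluorescence read after 4 h at 346/442 nm; activity expressed relative to untreated cells.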
For the compound `CC(C)(C)[C@H](NC(=O)c1cc(Cl)ccc1O)C(=O)Nc1cccc(C(F)(F)F)c1`, the result was Active.
Consider `O=C(N[C@@H](CC1CCCCC1)C(=O)Nc1cccc(C(F)(F)F)c1)c1cc(Cl)ccc1O`, for which the “fold change (FC)” value was >10.
Turning to `O=C(N[C@@H](CC1CCCCC1)C(=O)Nc1ccc(Br)cc1)c1cc(Cl)ccc1O`, the “fold change (FC)” value is given as >10.
Turning to `CC(C)[C@H](NC(=O)c1cc(Cl)ccc1O)C(=O)Nc1ccc(C(F)(F)F)cc1`, the outcome was Active.

The subject of the next assay is HOS. As to the kind of experiment: Cytotoxicity against human HOS cells after 72 hrs by calcein-AM assay.
Conditions: not given
In kind it is functional, cell-based.
`CC(C)(C)[C@H](NC(=O)c1cc(Cl)ccc1O)C(=O)Nc1cccc(C(F)(F)F)c1`: the IC50 was 7.8 µM.
In the case of `O=C(N[C@@H](CC1CCCCC1)C(=O)Nc1cccc(C(F)(F)F)c1)c1cc(Cl)ccc1O`, the IC50 is 3.4 µM.
As to `O=C(N[C@@H](CC1CCCCC1)C(=O)Nc1ccc(Br)cc1)c1cc(Cl)ccc1O`, the IC50 was 3.3 µM.
Still for that read-out and setting: in the case of `CC(C)[C@H](NC(=O)c1cc(Cl)ccc1O)C(=O)Nc1ccc(C(F)(F)F)cc1` it was 7 µM.

The record behind these values is ChEMBL document CHEMBL2424632, “Substituted 2-hydroxy-N-(arylalkyl)benzamides induce apoptosis in cancer cell lines” (Eur J Med Chem, 2013).
